The source of these data is ChEMBL document CHEMBL1799953, “Backbone cyclic peptide inhibitors of protein kinase B (PKB/Akt)” (J Med Chem, 2011).

*1 amine or outer side, *2 acyl side, *3 side chain or, on linkers, in order; H or OH if unused. Where a SMILES comes first, the peptide text is derived from it. Bridges are numbered along the chain shown (N, C = ends). [ ]: non-standard residue; d: D form. N(6-aminohexyl)Gly = O=C(CN(CCCCCCN[*:3])[*:1])[*:2]; NGly(3-aminopropyl) = O=C(CN(CCCN[*:3])[*:1])[*:2]; N(2-Aminoethyl)Gly = O=C(CN(CCN[*:3])[*:1])[*:2]; Gly(N-(CH2)6NH2) = NCCCCCCNCC(=O)O; Gly(N-2-aminoethyl) = NCCNCC(=O)O; Cha = N[C@@H](CC1CCCCC1)C(=O)O; Gly(N(CH2)3NH2) = NCCCNCC(=O)O; Suc = O=C(CCC(=O)[*:2])[*:1]; hLeu = CC(C)CC[C@H](N)C(=O)O; Nva = CCC[C@H](N)C(=O)O; Dap = NC[C@H](N)C(=O)O; CO = O=C([*:1])[*:2]; Nlys = NCCCCNCC(=O)O

By inhibition is commonly meant the drop in the measured response relative to a control, in per cent. The IC50 is the concentration that gives 50% inhibition.

In one assay the target is T1, RAC-alpha serine/threonine-protein kinase (Homo sapiens, UniProt P31749). As to the kind of experiment: Inhibition of Akt using RPRTSSF peptide and [gamma32]ATP at 5 uM by cell-free radioactive assay relative to control. The method in brief: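 Cell-free 32P kinase assay: HisΔPHPKBEEEFlag (0.005 units, one-step Ni-NTA partial purification), 50 mM Hepes pH 7.4, 0.1 mM EGTA, 0.1% 2-mercaptoethanol, 10 mM magnesium acetate, 3 μM RPRTSSF substrate, 10 μM [γ32P]ATP (1 μCi/well). Inhibitor at 5 μM. Activity loss expressed as percent of uninhibited reaction.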
T1 sequence (P31749 whole entry): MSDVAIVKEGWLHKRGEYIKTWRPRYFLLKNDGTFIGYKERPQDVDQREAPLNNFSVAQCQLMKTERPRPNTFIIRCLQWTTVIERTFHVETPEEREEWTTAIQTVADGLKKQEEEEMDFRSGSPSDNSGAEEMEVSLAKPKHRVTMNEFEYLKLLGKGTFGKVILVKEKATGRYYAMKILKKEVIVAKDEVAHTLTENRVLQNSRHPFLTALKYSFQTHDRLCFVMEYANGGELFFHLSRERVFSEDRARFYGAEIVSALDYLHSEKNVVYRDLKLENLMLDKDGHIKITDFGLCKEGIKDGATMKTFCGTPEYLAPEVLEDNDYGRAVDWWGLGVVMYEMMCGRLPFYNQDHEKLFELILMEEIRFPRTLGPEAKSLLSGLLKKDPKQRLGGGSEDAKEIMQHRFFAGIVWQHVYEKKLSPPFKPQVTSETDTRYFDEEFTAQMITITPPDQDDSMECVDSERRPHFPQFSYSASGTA
On to `CCC[C@@H]1NC(=O)[C@H](CCCNC(=N)N)NC(=O)[C@@H]2CCCN2C(=O)[C@H](CCCNC(=N)N)NC(=O)CCC(=O)NCCCCN(CC(N)=O)C(=O)[C@H](CCC(C)C)NC(=O)[C@H](CN)NC(=O)[C@H](Cc2ccc(O)cc2)NC1=O` (RPR[Nva]Y[Dap][hLeu][Nlys]-NH2; linker N-8 via Suc), for which the inhibition is 13%.

Another assay deals with T1, RAC-alpha serine/threonine-protein kinase. As to the kind of experiment: Inhibition of Akt using RPRTSSF peptide and [gamma32]ATP by cell-free radioactive assay. The method in brief: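 Same reaction: HisΔPHPKBEEEFlag (0.005 units), 50 mM Hepes pH 7.4, 0.1 mM EGTA, 0.1% 2-mercaptoethanol, 10 mM magnesium acetate, 3 μM RPRTSSF, 10 μM [γ32P]ATP. Peptide stock concentration determined by UV spectrophotometry; reference peptide run in every assay.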
For the molecule `CCC[C@H](NC(=O)[C@H](CCCN=C(N)N)NC(=O)[C@H](CN)NC(=O)[C@@H](N)CCCN=C(N)N)C(=O)N[C@@H](Cc1ccc(O)cc1)C(=O)N[C@@H](CN)C(=O)N[C@@H](CCC(C)C)C(N)=O`, the 50% inhibitory concentration (IC50) was found to be 860 nM. The same measure, in the same setting: the result for `CCC[C@H](NC(=O)[C@H](CCCN=C(N)N)NC(=O)[C@H](CCCCN)NC(=O)[C@@H](N)CCCN=C(N)N)C(=O)N[C@@H](Cc1ccc(O)cc1)C(=O)N[C@@H](CN)C(=O)N[C@@H](CCC(C)C)C(N)=O` reads 2150 nM; that for `CCC[C@H](NC(=O)[C@H](CCCN=C(N)N)NC(=O)[C@H](CC1CCCCC1)NC(=O)[C@@H](N)CCCN=C(N)N)C(=O)N[C@@H](Cc1ccc(O)cc1)C(=O)N[C@@H](CN)C(=O)N[C@@H](CCC(C)C)C(N)=O` (H-R[Cha]R[Nva]Y[Dap][hLeu]-NH2), 950 nM; that for `CCC[C@H](NC(=O)[C@H](CCCN=C(N)N)NC(=O)CN(CCCN)C(=O)[C@@H](N)CCCN=C(N)N)C(=O)N[C@@H](Cc1ccc(O)cc1)C(=O)N[C@@H](CN)C(=O)N[C@@H](CCC(C)C)C(=O)N(CCN)CC(N)=O` (H-R[Gly(N(CH2)3NH2)]R[Nva]Y[Dap][hLeu][Gly(N-2-aminoethyl)]-NH2), 320 nM.

As to `CCC[C@H](NC(=O)[C@H](CCCN=C(N)N)NC(=O)CN(CCN)C(=O)[C@@H](N)CCCN=C(N)N)C(=O)N[C@@H](Cc1ccc(O)cc1)C(=O)N[C@@H](CN)C(=O)N[C@@H](CCC(C)C)C(=O)N(CCCN)CC(N)=O` (H-R[Gly(N-2-aminoethyl)]R[Nva]Y[Dap][hLeu][Gly(N(CH2)3NH2)]-NH2), the IC50 came out at 250 nM. In the case of `CCC[C@H](NC(=O)[C@H](CCCN=C(N)N)NC(=O)CN(CCN)C(=O)[C@@H](N)CCCN=C(N)N)C(=O)N[C@@H](Cc1ccc(O)cc1)C(=O)N[C@@H](CN)C(=O)N[C@@H](CCC(C)C)C(=O)N(CCCCN)CC(N)=O` (H-R[Gly(N-2-aminoethyl)]R[Nva]Y[Dap][hLeu][Nlys]-NH2), the IC50 turned out to be 176 nM. In the case of `CCC[C@H](NC(=O)[C@H](CCCN=C(N)N)NC(=O)CN(CCCCCCN)C(=O)[C@@H](N)CCCN=C(N)N)C(=O)N[C@@H](Cc1ccc(O)cc1)C(=O)N[C@@H](CN)C(=O)N[C@@H](CCC(C)C)C(=O)N(CCN)CC(N)=O` (H-R[Gly(N-(CH2)6NH2)]R[Nva]Y[Dap][hLeu][Gly(N-2-aminoethyl)]-NH2), the IC50 is 320 nM.

Take `CCC[C@H](NC(=O)[C@H](CCCN=C(N)N)NC(=O)CN(CCCCCCN)C(=O)[C@@H](N)CCCN=C(N)N)C(=O)N[C@@H](Cc1ccc(O)cc1)C(=O)N[C@@H](CN)C(=O)N[C@@H](CCC(C)C)C(=O)N(CCCCN)CC(N)=O` (H-R[Gly(N-(CH2)6NH2)]R[Nva]Y[Dap][hLeu][Nlys]-NH2): the IC50 was found to be 160 nM.

As for `CCC[C@@H]1NC(=O)[C@H](CCCN=C(N)N)NC(=O)CN(C(=O)[C@@H](N)CCCN=C(N)N)CCNC(=O)NCCCCN(CC(N)=O)C(=O)[C@H](CCC(C)C)NC(=O)[C@H](CN)NC(=O)[C@H](Cc2ccc(O)cc2)NC1=O` (H-R[N(2-Aminoethyl)Gly]R[Nva]Y[Dap][hLeu][Nlys]-NH2; linker 2-8 via CO), the IC50 is 282 nM.

For `CCC[C@@H]1NC(=O)[C@H](CCCN=C(N)N)NC(=O)CN(C(=O)[C@@H](N)CCCN=C(N)N)CCCCCCNC(=O)NCCCCN(CC(N)=O)C(=O)[C@H](CCC(C)C)NC(=O)[C@H](CN)NC(=O)[C@H](Cc2ccc(O)cc2)NC1=O` (H-R[N(6-aminohexyl)Gly]R[Nva]Y[Dap][hLeu][Nlys]-NH2; linker 2-8 via CO), the IC50 is 280 nM. Same read-out and setting: the result for `CCC[C@@H]1NC(=O)[C@H](CCCN=C(N)N)NC(=O)CN(C(=O)[C@@H](N)CCCN=C(N)N)CCCNC(=O)NCCCN(CC(N)=O)C(=O)[C@H](CCC(C)C)NC(=O)[C@H](CN)NC(=O)[C@H](Cc2ccc(O)cc2)NC1=O` (H-R[NGly(3-aminopropyl)]R[Nva]Y[Dap][hLeu][NGly(3-aminopropyl)]-NH2; linker 2-8 via CO) reads 590 nM; that for `CCC[C@H](NC(=O)[C@H](CCCN=C(N)N)NC(=O)CN(CCCCN)C(=O)[C@@H](N)CCCN=C(N)N)C(=O)N[C@@H](Cc1ccc(O)cc1)C(=O)N[C@@H](CN)C(=O)N[C@@H](CCC(C)C)C(=O)N(CCN)CC(N)=O` (H-R[Nlys]R[Nva]Y[Dap][hLeu][Gly(N-2-aminoethyl)]-NH2), 220 nM.
